Measurements: ChEMBL document CHEMBL1147489, “Pi-delocalized beta-carbolinium cations as potential antimalarials” (Bioorg Med Chem Lett, 2004)

Assays:
Plasmodium falciparum = assay: In vitro antimalarial activity against Plasmodium falciparum FCR3; type: functional, organism-based
Summary of the method: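 Drug-sensitive P. falciparum FCR-3 strain tested in vitro; antimalarial potency given as EC50 (M).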

FM3A [1] = assay: Relative activity against FM3A cells and Plasmodium falciparum FCR3; type: functional
Summary of the method: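 Selective toxicity calculated as EC50 in FM3A cells divided by EC50 against P. falciparum FCR-3.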

FM3A [2] = assay: In vitro cytotoxic activity tested in mouse mammary tumor FM3A cells; type: functional, cell-based
Summary of the method: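 Growth-inhibition assay in mouse mammary tumour FM3A cells, used as a model of the host. The value reported is the EC50 for cell growth.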

FM3A [3] = assay: In vitro growth inhibitory activity tested in mouse mammary tumor FM3A cells at 3.0E-5 M concentration

Compound	EC50 (Plasmodium falciparum) [µM]	Selective toxicity (FM3A [1])	EC50 (FM3A [2]) [µM]	Percent growth (FM3A [3]) [%]
C[n+]1ccc2c([nH]c3ccccc32)c1-c1ccccc1.Cc1ccc(S(=O)(=O)[O-])cc1	13	>1.8		
COc1c[n+](C)c(C)c2[nH]c3ccccc3c12.[I-]	0.37	81	30	
CC1=NCCc2c1[nH]c1ccccc21	18	2.1	45	
Cc1c2[nH]c3ccccc3c2cc[n+]1C.Cc1ccc(S(=O)(=O)[O-])cc1	2	18	35	
CC1=[N+](C)CCc2c1[nH]c1ccccc21.Cc1ccc(S(=O)(=O)[O-])cc1	16	>24		
CCOC(=O)c1c2[nH]c3ccccc3c2c(OC)c[n+]1C.Cc1ccc(S(=O)(=O)[O-])cc1	19	1.2	22	
C=Cc1c2[nH]c3ccccc3c2c(OC)c[n+]1CC.Cc1ccc(S(=O)(=O)[O-])cc1	0.13	77	10	
COc1cnc(C)c2[nH]c3ccccc3c12	22	0.82	18	
COc1ccc2c(c1)[nH]c1c(C)[n+](C)ccc12.Cc1ccc(S(=O)(=O)[O-])cc1	1.1	17	19	
COc1ccc2c3cc[n+](CCO)c(C)c3n(C)c2c1.[Br-]	1.1	>65		
COc1ccc2c3ccnc(C)c3n(C)c2c1	31	1	32	
C=Cc1c2[nH]c3ccccc3c2c(OC)c[n+]1C.Cc1ccc(S(=O)(=O)[O-])cc1	1.1	7.6	8.4	
Cc1c2nc3ccccc3c-2ccn1C	4.8	6	29	
COc1ccc2c3cc[n+](C)c(C)c3n(C)c2c1.Cc1ccc(S(=O)(=O)[O-])cc1	0.46	48	22	
CCc1c2[nH]c3ccccc3c2c(OC)c[n+]1C.[I-]	0.95	>32		63
C=Cc1ncc(OC)c2c1[nH]c1ccccc12	5	0.76	3.8	
COc1ccc2c(c1)[nH]c1c(C)nccc12 [HARMINE]	22	0.82	18	
C=C[C@H]1CN2CC[C@H]1C[C@H]2[C@H](O)c1ccnc2ccc(OC)cc12 [QUININE]		910		
